From BindingDB's records for doi:10.1021/jm970020k (Eli Lilly, 1997) come the findings set out here.

Each structure is given as a SMILES string.

Integrin alpha-IIb/beta-3, sequence (P05106 27-788 limits assumed): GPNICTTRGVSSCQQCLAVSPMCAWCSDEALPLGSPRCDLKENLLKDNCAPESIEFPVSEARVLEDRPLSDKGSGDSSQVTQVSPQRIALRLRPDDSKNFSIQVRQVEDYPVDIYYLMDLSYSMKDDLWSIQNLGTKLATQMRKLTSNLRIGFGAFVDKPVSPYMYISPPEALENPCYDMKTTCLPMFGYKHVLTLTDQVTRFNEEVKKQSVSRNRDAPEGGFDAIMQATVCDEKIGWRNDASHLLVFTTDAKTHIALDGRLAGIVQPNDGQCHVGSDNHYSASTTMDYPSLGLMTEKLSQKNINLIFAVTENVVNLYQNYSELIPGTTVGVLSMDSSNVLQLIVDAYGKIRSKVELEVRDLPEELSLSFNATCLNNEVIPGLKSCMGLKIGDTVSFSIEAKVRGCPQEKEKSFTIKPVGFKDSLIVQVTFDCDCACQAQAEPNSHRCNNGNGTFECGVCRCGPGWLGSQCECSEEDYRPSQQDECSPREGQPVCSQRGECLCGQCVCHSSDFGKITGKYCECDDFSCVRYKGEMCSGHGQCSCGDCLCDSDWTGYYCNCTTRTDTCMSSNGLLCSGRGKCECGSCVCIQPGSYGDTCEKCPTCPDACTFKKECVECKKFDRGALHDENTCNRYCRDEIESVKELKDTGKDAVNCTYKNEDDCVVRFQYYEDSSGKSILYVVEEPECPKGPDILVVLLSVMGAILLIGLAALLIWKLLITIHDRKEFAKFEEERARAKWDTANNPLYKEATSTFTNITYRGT
Integrin alpha-IIb/beta-3, sequence (P08514 32-887 limits assumed): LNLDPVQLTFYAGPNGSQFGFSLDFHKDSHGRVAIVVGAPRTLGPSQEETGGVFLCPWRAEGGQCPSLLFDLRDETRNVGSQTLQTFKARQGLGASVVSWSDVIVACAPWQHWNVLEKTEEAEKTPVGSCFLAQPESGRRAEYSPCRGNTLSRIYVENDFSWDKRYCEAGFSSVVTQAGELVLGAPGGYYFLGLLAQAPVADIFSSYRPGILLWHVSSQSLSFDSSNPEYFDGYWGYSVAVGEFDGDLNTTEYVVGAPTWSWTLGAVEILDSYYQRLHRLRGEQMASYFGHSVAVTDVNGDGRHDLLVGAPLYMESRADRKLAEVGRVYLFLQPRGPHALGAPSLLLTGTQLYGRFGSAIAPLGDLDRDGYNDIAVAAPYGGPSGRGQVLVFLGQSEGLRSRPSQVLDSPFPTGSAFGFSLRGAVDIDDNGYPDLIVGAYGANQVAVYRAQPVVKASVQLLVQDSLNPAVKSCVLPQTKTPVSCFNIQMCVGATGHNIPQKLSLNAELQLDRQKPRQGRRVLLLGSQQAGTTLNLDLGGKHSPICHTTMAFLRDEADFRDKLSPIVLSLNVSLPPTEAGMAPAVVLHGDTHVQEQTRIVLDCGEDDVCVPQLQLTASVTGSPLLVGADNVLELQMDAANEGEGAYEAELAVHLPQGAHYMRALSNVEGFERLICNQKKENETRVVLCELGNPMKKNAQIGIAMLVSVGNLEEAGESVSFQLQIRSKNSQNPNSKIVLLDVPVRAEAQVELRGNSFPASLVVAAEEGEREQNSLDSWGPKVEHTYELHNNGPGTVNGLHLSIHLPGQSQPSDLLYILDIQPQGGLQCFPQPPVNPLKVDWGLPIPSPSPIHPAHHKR
Integrin alpha-IIb/beta-3, sequence (P08514 891-1039 limits assumed): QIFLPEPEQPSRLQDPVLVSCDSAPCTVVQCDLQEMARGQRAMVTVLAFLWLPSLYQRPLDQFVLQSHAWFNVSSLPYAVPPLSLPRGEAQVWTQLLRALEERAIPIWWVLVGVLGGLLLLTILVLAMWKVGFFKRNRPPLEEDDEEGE

One test has as its target Integrin alpha-IIb/beta-3 (Homo sapiens, UniProt P08514+P05106). In words: Inhibition of the platelet GPIIb-IIIa receptor measured as ability to attenuate ADP-induced (fibrinogen-mediated) platelet aggregation in human platelet-rich plasma (PRP). The essentials: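 Functional GPIIb-IIIa assay in human platelet-rich plasma. Aggregation was induced with ADP and depends on fibrinogen.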
Take `N=C(N)c1ccc2[nH]c(C(=O)NCc3ccc(CCC(=O)O)cc3)cc2c1` [3-(4-{[(5-Carbamimidoyl-1H-indole-2-carbonyl)-amino]-methyl}-phenyl)-propionic acid]: it took 39 µM to reach half-maximal inhibition (IC50). The same measure, in the same setting: the same measure for `CCCCC(CCCCNC(=O)c1cc2cc(C(=N)N)ccc2[nH]1)CC(=O)O` (stereo unspecified) [3-Butyl-7-[(5-carbamimidoyl-1H-indole-2-carbonyl)-amino]-heptanoic acid]: 25.3 µM; for `N=C(N)c1ccc2[nH]c(C(=O)NCCC(=O)NCCC(=O)O)cc2c1` [3-{3-[(5-Carbamimidoyl-1H-indole-2-carbonyl)-amino]-propionylamino}-propionic acid]: 3.6 µM. Still for that read-out and setting: to `CCCCCCC(CCCCNC(=O)c1cc2cc(C(=N)N)ccc2[nH]1)CC(=O)O` (stereo unspecified) [3-{4-[(5-Carbamimidoyl-1H-indole-2-carbonyl)-amino]-butyl}-nonanoic acid] belongs 59 µM; to `N=C(N)c1ccc2[nH]c(C(=O)NCC(=O)NCCCC(=O)O)cc2c1` [4-{2-[(5-Carbamimidoyl-1H-indole-2-carbonyl)-amino]-acetylamino}-butyric acid], 50 µM.

In turn, `N=C(N)c1ccc2[nH]c(C(=O)NCCCCCC(=O)O)cc2c1` [6-[(5-Carbamimidoyl-1H-indole-2-carbonyl)-amino]-hexanoic acid] returned a half-maximal inhibitory concentration (IC50) of over 100 µM. Same read-out and setting: to `N=C(N)c1ccc2oc(C(=O)NCCCCCC(=O)O)cc2c1` [6-[(5-Carbamimidoyl-benzofuran-2-carbonyl)-amino]-hexanoic acid] belongs 16 µM; to `N=C(N)c1cccc(NCC(=O)NCCCCCCC(=O)O)c1` [7-[2-(3-Carbamimidoyl-phenylamino)-acetylamino]-heptanoic acid], over 100 µM; to `N=C(N)c1ccc(OCC(=O)NCCCCCCC(=O)O)cc1` [7-[2-(4-Carbamimidoyl-phenoxy)-acetylamino]-heptanoic acid], 2.6 µM. Still for that read-out and setting: the same measure for `N=C(N)c1ccc(NCC(=O)NCCCCCCC(=O)O)cc1` [7-[2-(4-Carbamimidoyl-phenylamino)-acetylamino]-heptanoic acid]: 67 µM; for `Cn1c(C(=O)NCCCCCCC(=O)O)cc2cc(C(=N)N)ccc21` [7-[(5-Carbamimidoyl-1-methyl-1H-indole-2-carbonyl)-amino]-heptanoic acid]: 7.5 µM; for `CCC(CCCCCNC(=O)c1cc2cc(C(=N)N)ccc2[nH]1)C(=O)O` (stereo unspecified) [7-[(5-Carbamimidoyl-1H-indole-2-carbonyl)-amino]-2-ethyl-heptanoic acid]: over 100 µM. Turning to `CC(CCCCCNC(=O)c1cc2cc(C(=N)N)ccc2[nH]1)C(=O)O` (stereo unspecified) [7-[(5-Carbamimidoyl-1H-indole-2-carbonyl)-amino]-2-methyl-heptanoic acid], the IC50 is 43.7 µM.

As for `CCC(CCCCNC(=O)c1cc2cc(C(=N)N)ccc2[nH]1)CC(=O)O` (stereo unspecified) [7-[(5-Carbamimidoyl-1H-indole-2-carbonyl)-amino]-3-ethyl-heptanoic acid], the IC50 came to 5.2 µM. The same measure, in the same setting: the same measure for `CC(CCCCNC(=O)c1cc2cc(C(=N)N)ccc2[nH]1)CC(=O)O` (stereo unspecified) [7-[(5-Carbamimidoyl-1H-indole-2-carbonyl)-amino]-3-methyl-heptanoic acid]: 2.8 µM.

As for `N=C(N)c1ccc2[nH]c(C(=O)NCCCCC(CC(=O)O)c3ccccc3)cc2c1` (stereo unspecified) [7-[(5-Carbamimidoyl-1H-indole-2-carbonyl)-amino]-3-phenyl-heptanoic acid], the half-maximal inhibitory concentration (IC50) turned out to be 4.9 µM. As to `N=C(N)c1ccc2[nH]c(C(=O)NCCCCCCC(=O)O)cc2c1` [7-[(5-Carbamimidoyl-1H-indole-2-carbonyl)-amino]-heptanoic acid], inhibition was half-maximal at 2.8 µM (IC50). With `CN(CCCCCCC(=O)O)C(=O)c1cc2cc(C(=N)N)ccc2[nH]1` [7-[(5-Carbamimidoyl-1H-indole-2-carbonyl)-methyl-amino]-heptanoic acid], half-maximal inhibition (IC50) was put at 3 µM. This IC50 and that of the compound before are within 1.5-fold of each other.

In turn, `N=C(N)c1ccc2c(c1)CC(C(=O)NCCCCCCC(=O)O)O2` (stereo unspecified) [7-[(5-Carbamimidoyl-2,3-dihydro-benzofuran-2-carbonyl)-amino]-heptanoic acid] returned a concentration for half-maximal inhibition (IC50) of 3.4 µM. On to `Cc1c(C(=O)NCCCCCCC(=O)O)[nH]c2ccc(C(=N)N)cc12` [7-[(5-Carbamimidoyl-3-methyl-1H-indole-2-carbonyl)-amino]-heptanoic acid], for which the IC50 came out at 4.1 µM. This IC50 and that of the compound before are within 1.5-fold of each other.

For the compound `N=C(N)c1ccc2sc(C(=O)NCCCCCCC(=O)O)cc2c1` [7-[(5-Carbamimidoyl-benzo[b]thiophene-2-carbonyl)-amino]-heptanoic acid], the IC50 came out at 7.3 µM.

With `N=C(N)c1ccc2oc(C(=O)NCCCCCCC(=O)O)cc2c1` [7-[(5-Carbamimidoyl-benzofuran-2-carbonyl)-amino]-heptanoic acid], inhibition was half-maximal at 0.27 µM (IC50). Same read-out and setting: the same measure for `N=C(N)c1ccc2c(C(=O)NCCCCCCC(=O)O)[nH]nc2c1` [7-[(6-Carbamimidoyl-1H-indazole-3-carbonyl)-amino]-heptanoic acid]: 0.14 µM. Turning to `N=C(N)c1ccc2cc(C(=O)NCCCCCCC(=O)O)[nH]c2c1` [7-[(6-Carbamimidoyl-1H-indole-2-carbonyl)-amino]-heptanoic acid], the IC50 was 1.3 µM.

Turning to `N=C(N)c1ccc2c(C(=O)NCCCCCCC(=O)O)c[nH]c2c1` [7-[(6-Carbamimidoyl-1H-indole-3-carbonyl)-amino]-heptanoic acid], the half-inhibitory concentration (IC50) was 0.65 µM.

The compound `N=C(N)c1ccc2cc(C(=O)NCCCCCCC(=O)O)oc2c1` [7-[(6-Carbamimidoyl-benzofuran-2-carbonyl)-amino]-heptanoic acid] yielded an IC50 of 7.2 µM. Consider `N=C(N)c1ccc2[nH]c(C(=O)NCc3ccc(CC(=O)O)cc3)cc2c1` [(4-{[(5-Carbamimidoyl-1H-indole-2-carbonyl)-amino]-methyl}-phenyl)-acetic acid], for which the IC50 came to 47 µM.

Consider `N=C(N)c1ccc2[nH]c(C(=O)NCCCC(=O)NCC(=O)O)cc2c1` [{4-[(5-Carbamimidoyl-1H-indole-2-carbonyl)-amino]-butyrylamino}-acetic acid], for which half-maximal inhibition (IC50) required 32 µM. The IC50 values of the last two compounds are within 1.5-fold of each other.

Biological target in a further test: not listed separately
In words: Inhibition ADP-induced (fibrinogen-mediated) platelet aggregation in human platelet-rich plasma (PRP).
Regarding `N=C(N)c1ccc2c(c1)cc(C(=O)NCCCCCCC(=O)O)n2Cc1ccccc1` [7-[(1-Benzyl-5-carbamimidoyl-1H-indole-2-carbonyl)-amino]-heptanoic acid], it took 21 µM to reach half-maximal inhibition (IC50). Still for that read-out and setting: the same measure for `N=C(N)c1ccc2oc(C(=O)NCCCCCCCC(=O)O)cc2c1` [8-[(5-Carbamimidoyl-benzofuran-2-carbonyl)-amino]-octanoic acid]: 26.7 µM; for `C#C[C@H](CC(=O)O)NC(=O)CCC(=O)Nc1ccc(C(=N)N)cc1` [(S)-3-[3-(4-Carbamimidoyl-phenylcarbamoyl)-propionylamino]-pent-4-ynoic acid]: 0.035 µM.

What is called IC50 is the point on the concentration scale where inhibition reaches its midpoint. Lower therefore signals higher potency.
